Reference: PMC7668563 (International journal of molecular biology (Edmond, Okla.), 2020)
Read-outs that look alike come from different tables or passages of the source.

What was measured:
[1] = tested on: human colorectal adenocarcinoma cell line, HT-29; conditions: cited from earlier work
[2] = molecular target: T1, apo-human transferrin (apo-hTf) (Homo sapiens, UniProt P02787); assay: Fluorescence quenching of apo-hTf; assay type: binding; conditions: for biomolecular quenching rate constant kq: kq=Ksv/τ0; for Stern-Volmer quenching constant Ksv / number of binding sites n: pH 7.4; for quenching association constant Ka: pH 7.4, modified Stern-Volmer
In short: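 Intrinsic fluorescence of apo-hTf in Tris-HCl pH 7.4 was titrated with test compound (Tris-HCl/2% DMSO). Conditions: excitation 280 nm, emission 290–500 nm, slits 10/5 nm, 1.0 cm quartz cell, at 296, 303, 310 and 317 K, triplicate titrations. Intensities were corrected for inner filter effect using absorbances at excitation and emission wavelengths. Ksv came from Stern-Volmer plots of F0/F vs [Q]; kq = Ksv/τ0 (τ0 ~1.0×10−8); Ka and n came from the modified Stern-Volmer equation.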

[3] = molecular target: T1, apo-human transferrin (apo-hTf); assay: Far-UV circular dichroism titration of apo-hTf, secondary structure content
In short: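 Apo-hTf (4.0×10−7 mol L−1) in 2 mM Tris-HCl pH 7.4 was titrated with a 1.0×10−3 mol L−1 stock of test compound in Tris-HCl/2% DMSO, to final 0–2.4×10−6 mol L−1. Far-UV CD was recorded from 190–250 nm under nitrogen in a 1.0 cm cell: six scans at 100 nm/min. Baseline was buffer ± DMSO at room temperature. α-Helix was derived from MRE at 208 nm; β-sheet and random coil by the CD-RRG method.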

[4] = molecular target: T1, apo-human transferrin (apo-hTf); assay: Thermodynamic parameters of apo-hTf complex formation; assay type: binding; conditions: for ∆H° / ∆S°: pH 7.4, from Ksv at 296-317 K
In short: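 Ksv values were obtained from apo-hTf fluorescence quenching at pH 7.4 at 296, 303, 310 and 317 K. ΔH°, ΔS° and ΔG° were derived from linear regression of ln(Ksv) vs 1/T (Van't Hoff equation).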

[5] = tested on: human breast adenocarcinoma cell line, MCF-7; conditions: cited from earlier work
[6] = molecular target: T1, apo-human transferrin (apo-hTf); assay: UV-Vis absorbance titration of apo-hTf; assay type: binding; conditions: for Ka at 280 nm: absorbance at 280 nm; for Association constants, Ka, 280 nm: absorbance of apo-hTf at 280 nm
[7] = molecular target: T1, apo-human transferrin (apo-hTf); assay: Fluorescence resonance energy transfer; assay type: binding; conditions: for Förster critical energy transfer distance R0 / binding distance r (donor-acceptor): k^2=2/3, n=1.336, ØD=0.118; for efficiency of energy transfer E: room temperature, 1.0×10^−5 mol L^−1 each
In short: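 Emission spectrum of 1.0×10−5 mol L−1 apo-hTf and absorption spectrum of 1.0×10−5 mol L−1 test compound were recorded in 20 mM Tris-HCl pH 7.4 at room temperature, 260–450 nm, and their spectral overlap determined. E was calculated from apo-hTf fluorescence without and with equimolar test compound. R0 and donor–acceptor distance r came from Förster equations.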

T1 sequence (P02787 20-698): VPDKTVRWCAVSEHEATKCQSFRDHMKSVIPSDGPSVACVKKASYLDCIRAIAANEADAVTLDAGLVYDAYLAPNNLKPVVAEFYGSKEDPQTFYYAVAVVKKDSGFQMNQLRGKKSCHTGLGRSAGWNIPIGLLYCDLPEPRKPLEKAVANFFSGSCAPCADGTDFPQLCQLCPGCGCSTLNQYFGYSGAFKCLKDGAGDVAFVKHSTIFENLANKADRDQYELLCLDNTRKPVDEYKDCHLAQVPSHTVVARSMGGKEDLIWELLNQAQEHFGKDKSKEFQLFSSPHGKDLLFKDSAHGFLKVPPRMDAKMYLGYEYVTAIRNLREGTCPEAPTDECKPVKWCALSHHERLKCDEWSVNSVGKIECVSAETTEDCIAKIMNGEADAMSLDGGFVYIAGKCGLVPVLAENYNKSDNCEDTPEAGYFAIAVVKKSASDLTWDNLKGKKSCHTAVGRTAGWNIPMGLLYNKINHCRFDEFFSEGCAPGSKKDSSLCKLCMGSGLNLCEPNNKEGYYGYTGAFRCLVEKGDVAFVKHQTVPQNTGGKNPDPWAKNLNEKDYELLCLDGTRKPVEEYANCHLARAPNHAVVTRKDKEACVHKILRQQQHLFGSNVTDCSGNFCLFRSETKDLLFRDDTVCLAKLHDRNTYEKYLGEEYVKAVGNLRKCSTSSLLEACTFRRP

## N.N.[Cl][Pt][Cl] [(NH3)2Pt(II)Cl2, cis-diamminedichloroplatinum (II), reference compound]
[1]; read-out: IC50 (±SD), HT-29, ref 77
  IC50: 66 µM
[1]; read-out: IC50 (±SD), HT-29, ref 84
  IC50: 23 µM
[1]; read-out: IC50 (±SD), HT-29, ref 85
  IC50: 76 µM
[2]; 296 K
  biomolecular quenching rate constant kq: 1.35e+11 M⁻¹ s⁻¹
  Stern-Volmer quenching constant Ksv: 1350 M⁻¹
  number of binding sites n: 0.97
  quenching association constant Ka: 1100 M⁻¹
[2]; 303 K
  biomolecular quenching rate constant kq: 1.1e+11 M⁻¹ s⁻¹
  Stern-Volmer quenching constant Ksv: 1100 M⁻¹
  number of binding sites n: 1.01
  quenching association constant Ka: 1200 M⁻¹
[2]; 310 K
  biomolecular quenching rate constant kq: 9.8e+10 M⁻¹ s⁻¹
  Stern-Volmer quenching constant Ksv: 980 M⁻¹
  number of binding sites n: 1.04
  quenching association constant Ka: 1400 M⁻¹
[2]; 317 K
  biomolecular quenching rate constant kq: 8.6e+10 M⁻¹ s⁻¹
  Stern-Volmer quenching constant Ksv: 860 M⁻¹
  number of binding sites n: 1.07
  quenching association constant Ka: 1600 M⁻¹
[3]; compound concentration 0.4 (M)
  other secondary structure content of apo-hTf: 19.1%
  random coil content of apo-hTf: 33.9%
  α-helix content of apo-hTf: 28.9%
  β-sheet content of apo-hTf: 18.1%
[3]; compound concentration 0.8 (M)
  other secondary structure content of apo-hTf: 19.2%
  random coil content of apo-hTf: 33.9%
  α-helix content of apo-hTf: 28.7%
  β-sheet content of apo-hTf: 18.2%
[3]; compound concentration 1.2 (M)
  other secondary structure content of apo-hTf: 19.2%
  random coil content of apo-hTf: 34%
  α-helix content of apo-hTf: 28.5%
  β-sheet content of apo-hTf: 18.3%
[3]; compound concentration 1.6 (M)
  other secondary structure content of apo-hTf: 19.3%
  random coil content of apo-hTf: 34%
  α-helix content of apo-hTf: 28.3%
  β-sheet content of apo-hTf: 18.4%
[3]; compound concentration 2 (M)
  other secondary structure content of apo-hTf: 19.3%
  random coil content of apo-hTf: 34.1%
  α-helix content of apo-hTf: 28.1%
  β-sheet content of apo-hTf: 18.5%
[3]; compound concentration 2.4 (M)
  other secondary structure content of apo-hTf: 19.3%
  random coil content of apo-hTf: 34.1%
  α-helix content of apo-hTf: 28%
  β-sheet content of apo-hTf: 18.6%
[4]; 296 K
  ∆G°: -17.68 kJ/mol
[4]; 303 K
  ∆G°: -17.71 kJ/mol
[4]; 310 K
  ∆G°: -17.75 kJ/mol
[4]; 317 K
  ∆G°: -17.79 kJ/mol
[4]
  ∆H°: -16.15 kJ/mol
  ∆S°: 5.17 J/mol K
[5]; read-out: IC50 (±SD), MCF-7, ref 83
  IC50: 2 µM
[5]; read-out: IC50 (±SD), MCF-7, ref 84
  IC50: 4.6 µM
[6]
  Ka at 280 nm: 740 M⁻¹
[6]; pH 7.4
  Association constants, Ka, 280 nm: 0.74 10^3 M^−1
[7]
  Förster critical energy transfer distance R0: 7.4 nm
  binding distance r (donor-acceptor): 10.35 nm
  efficiency of energy transfer E: 0.118

## [Cl-].[Cl-].[Mo+4].c1cc[cH-]c1.c1cc[cH-]c1 [Cp2MoCl2]
[1]; read-out: IC50 (±SD), HT-29, ref 21
  IC50: 2600 µM
[2]; 296 K
  biomolecular quenching rate constant kq: 1.51e+11 M⁻¹ s⁻¹
  Stern-Volmer quenching constant Ksv: 1510 M⁻¹
  number of binding sites n: 1.26
  quenching association constant Ka: 19300 M⁻¹
[2]; 303 K
  biomolecular quenching rate constant kq: 1.59e+11 M⁻¹ s⁻¹
  Stern-Volmer quenching constant Ksv: 1590 M⁻¹
  number of binding sites n: 1.23
  quenching association constant Ka: 15800 M⁻¹
[2]; 310 K
  biomolecular quenching rate constant kq: 1.81e+11 M⁻¹ s⁻¹
  Stern-Volmer quenching constant Ksv: 1810 M⁻¹
  number of binding sites n: 1.19
  quenching association constant Ka: 12100 M⁻¹
[2]; 317 K
  biomolecular quenching rate constant kq: 2.05e+11 M⁻¹ s⁻¹
  Stern-Volmer quenching constant Ksv: 2050 M⁻¹
  number of binding sites n: 1.16
  quenching association constant Ka: 9500 M⁻¹
[3]; compound concentration 0.4 (M)
  other secondary structure content of apo-hTf: 19.3%
  random coil content of apo-hTf: 33.9%
  α-helix content of apo-hTf: 28.7%
  β-sheet content of apo-hTf: 18.1%
[3]; compound concentration 0.8 (M)
  other secondary structure content of apo-hTf: 19.4%
  random coil content of apo-hTf: 34%
  α-helix content of apo-hTf: 28.3%
  β-sheet content of apo-hTf: 18.3%
[3]; compound concentration 1.2 (M)
  other secondary structure content of apo-hTf: 19.9%
  random coil content of apo-hTf: 34.1%
  α-helix content of apo-hTf: 27.6%
  β-sheet content of apo-hTf: 18.4%
[3]; compound concentration 1.6 (M)
  other secondary structure content of apo-hTf: 20%
  random coil content of apo-hTf: 34.3%
  α-helix content of apo-hTf: 27.1%
  β-sheet content of apo-hTf: 18.6%
[3]; compound concentration 2 (M)
  other secondary structure content of apo-hTf: 20.1%
  random coil content of apo-hTf: 34.5%
  α-helix content of apo-hTf: 26.5%
  β-sheet content of apo-hTf: 18.9%
[3]; compound concentration 2.4 (M)
  other secondary structure content of apo-hTf: 20.2%
  random coil content of apo-hTf: 34.7%
  α-helix content of apo-hTf: 25.8%
  β-sheet content of apo-hTf: 19.3%
[4]; 296 K
  ∆G°: -17.96 kJ/mol
[4]; 303 K
  ∆G°: -18.66 kJ/mol
[4]; 310 K
  ∆G°: -19.35 kJ/mol
[4]; 317 K
  ∆G°: -20.05 kJ/mol
[4]
  ∆H°: 11.58 kJ/mol
  ∆S°: 99.78 J/mol K
[5]
  IC50 (±SD), MCF-7: proliferative activity
[5]; listed as Cp^2MoCl^2
  IC50 (±SD), MCF-7: Proliferative[21],[68]
[6]
  Ka at 280 nm: 3060 M⁻¹
[6]; absorbance at 361 nm
  Ka at 361 nm: 3090 M⁻¹
[6]; pH 7.4
  Association constants, Ka, 280 nm: 3.06 10^3 M^−1
[6]; absorbance of apo-hTf at 361 nm, pH 7.4
  Association constants, Ka, 361 nm: 3.09 10^3 M^−1
[7]
  Förster critical energy transfer distance R0: 3.38 nm
  binding distance r (donor-acceptor): 4.44 nm
  efficiency of energy transfer E: 0.162

## [Cl-].[Cl-].[Ti+4].c1cc[cH-]c1.c1cc[cH-]c1 [Cp2TiCl2, titanocene dichloride]
[1]; read-out: IC50 (±SD), HT-29, ref 82
  IC50: 413 µM
[2]; 296 K
  biomolecular quenching rate constant kq: 1.53e+11 M⁻¹ s⁻¹
  Stern-Volmer quenching constant Ksv: 1530 M⁻¹
  number of binding sites n: 1.11
  quenching association constant Ka: 4500 M⁻¹
[2]; 303 K
  biomolecular quenching rate constant kq: 1.68e+11 M⁻¹ s⁻¹
  Stern-Volmer quenching constant Ksv: 1680 M⁻¹
  number of binding sites n: 1.09
  quenching association constant Ka: 4100 M⁻¹
[2]; 310 K
  biomolecular quenching rate constant kq: 1.76e+11 M⁻¹ s⁻¹
  Stern-Volmer quenching constant Ksv: 1760 M⁻¹
  number of binding sites n: 1.07
  quenching association constant Ka: 3600 M⁻¹
[2]; 317 K
  biomolecular quenching rate constant kq: 1.93e+11 M⁻¹ s⁻¹
  Stern-Volmer quenching constant Ksv: 1930 M⁻¹
  number of binding sites n: 1.05
  quenching association constant Ka: 3100 M⁻¹
[3]; compound concentration 0.4 (M)
  other secondary structure content of apo-hTf: 18.9%
  random coil content of apo-hTf: 33.8%
  α-helix content of apo-hTf: 29.3%
  β-sheet content of apo-hTf: 18%
[3]; compound concentration 0.8 (M)
  other secondary structure content of apo-hTf: 18.9%
  random coil content of apo-hTf: 33.8%
  α-helix content of apo-hTf: 29.1%
  β-sheet content of apo-hTf: 18.2%
[3]; compound concentration 1.2 (M)
  other secondary structure content of apo-hTf: 18.8%
  random coil content of apo-hTf: 33.9%
  α-helix content of apo-hTf: 29%
  β-sheet content of apo-hTf: 18.3%
[3]; compound concentration 1.6 (M)
  other secondary structure content of apo-hTf: 18.9%
  random coil content of apo-hTf: 33.9%
  α-helix content of apo-hTf: 28.8%
  β-sheet content of apo-hTf: 18.4%
[3]; compound concentration 2 (M)
  other secondary structure content of apo-hTf: 18.9%
  random coil content of apo-hTf: 34%
  α-helix content of apo-hTf: 28.6%
  β-sheet content of apo-hTf: 18.5%
[3]; compound concentration 2.4 (M)
  other secondary structure content of apo-hTf: 19%
  random coil content of apo-hTf: 34%
  α-helix content of apo-hTf: 28.4%
  β-sheet content of apo-hTf: 18.6%
[4]; 296 K
  ∆G°: -18.06 kJ/mol
[4]; 303 K
  ∆G°: -18.68 kJ/mol
[4]; 310 K
  ∆G°: -19.30 kJ/mol
[4]; 317 K
  ∆G°: -19.92 kJ/mol
[4]
  ∆H°: 8.13 kJ/mol
  ∆S°: 88.48 J/mol K
[5]; read-out: IC50 (±SD), MCF-7, ref 82
  IC50: 570 µM
[6]
  Ka at 280 nm: 2890 M⁻¹
[6]; pH 7.4
  Association constants, Ka, 280 nm: 2.89 10^3 M^−1
[7]
  Förster critical energy transfer distance R0: 5.03 nm
  binding distance r (donor-acceptor): 6.77 nm
  efficiency of energy transfer E: 0.144
